Measurements collected from several papers.
Compare with care: the assays were run in different laboratories.
Target: Protein kinase C alpha type (PRKCA, Homo sapiens, UniProt P17252)

Compound | test | setting | measurement | result
CC(C)(O)[C@H]1CC[C@H](Nc2ccc3ncc(-c4cccc(C(F)(F)F)c4)n3n2)CC1 | enzyme activity, inhibitor | 1 µM | remaining activity | 69.5%
CCCS(=O)(=O)Nc1ccc(F)c(C(=O)c2c[nH]c3ncc(-c4ccc(Cl)cc4)cc23)c1F | enzyme activity, inhibitor | 1 µM | inhibition | < 10%
Cc1ccc(NC(=O)c2ccc(C)c(C(F)(F)F)c2)cc1C#Cc1nn(C2CCC(O)CC2)c2ncnc(N)c12 (stereo not shown) | cell-free assay | 10 µM | remaining signal | 110%
COc1cc(Cl)c(C(=O)N[C@@H](CN[C@H]2CC[C@@H](N)CC2)Cc2ccc(C#N)cc2)cc1-c1ccc(CN[C@H](C)c2ccc(C)cc2)o1 | enzyme activity, inhibitor | 1 µM | remaining activity | 97%
CC/C(=N\NC(=O)NCc1cccc(O)c1)c1ccc(O)c(C)c1O | enzyme activity, inhibitor | 0.1 µM | inhibition | 2.6%
FC(F)c1nc2ccccc2n1-c1nc(N2CCOCC2)nc(N2CCOCC2)n1 | enzyme activity, inhibitor | 10 µM | remaining activity | 86%
Cc1ccc(-n2nc(C(C)(C)C)cc2NC(=O)Nc2ccc(OCCN3CCOCC3)c3ccccc23)cc1 | enzyme activity, inhibitor | 10 µM | inhibition | 9%
COc1cc2ncnc(Nc3ccc(Oc4ccccc4)cc3C)c2cc1OC | enzyme activity, inhibitor | 1 µM | inhibition | 6%
O=C(Nc1cnn(-c2csc(C(=O)NC3COC3)c2)c1)Nc1ccccc1Cl | enzyme activity, inhibitor | 5 µM | remaining activity | 101%
O=C1Nc2ccc(Cl)cc2C1=Cc1cc(Cl)c(O)c(Cl)c1 | cell-free assay | 0.5 µM | remaining signal | 105%
CCN(CC)CCNC(=O)c1c(C)[nH]c(/C=C2\C(=O)Nc3ccc(F)cc32)c1C | enzyme activity, inhibitor | 0.1 µM | remaining activity | 101%
CN(C)C[C@H]1CCn2c(c(C3=C(c4cn(C)c5ccccc45)C(=O)NC3=O)c3ccccc32)C1 | cell-free assay | 0.5 µM | remaining signal | 2.58%
Cc1[nH]c(/C=C2\C(=O)Nc3ccc(F)cc32)c(C)c1C(=O)N[C@H]1CCN(C(=O)N(C)C)C1 | enzyme activity, inhibitor | 1 µM | remaining activity | 106%
COc1cc(Nc2cnc(C#N)c(O[C@H](C)CN(C)C)n2)ncc1-c1cnn(C)c1 | enzyme activity, inhibitor, radiometric | 1 µM | remaining activity | 115%
FC(F)(F)Oc1cccc(-c2cnc3ccc(-c4ccncc4)nn23)c1 | enzyme activity, inhibitor, radiometric | 1 µM | activity vs control | 96%
O=C1NC(=O)c2cc(Nc3ccc(F)cc3)c(Nc3ccc(F)cc3)cc21 | cell-free assay | 0.5 µM | remaining signal | 99.3%
COc1cc(/C=C/C(=O)CC(=O)/C=C/c2ccc(O)c(OC)c2)ccc1O | enzyme activity, inhibitor | 1 µM | activity vs control | 106%
CC(C)(C)c1nc(-c2cccc(NS(=O)(=O)c3c(F)cccc3F)c2F)c(-c2ccnc(N)n2)s1 | enzyme activity, inhibitor, radiometric | 1 µM | remaining activity | 100%
Cc1cnc(NC2CCOCC2)nc1-n1cnc(C(=O)NC(CN)c2cc(F)cc(Cl)c2)c1 (stereo not shown) | enzyme activity, inhibitor, radiometric | 1 µM | remaining activity | 100%
CCN(CC)CCNC(=O)c1c(C)[nH]c(/C=C2\C(=O)Nc3ccc(F)cc32)c1C | enzyme activity, inhibitor | 10 µM | inhibition | 11%
CCCOc1ccc(OC)c(F)c1C(=O)c1ccc(C(=O)N[C@@H]2CNC[C@H]2NC(=O)c2ccc3[nH]ncc3c2)cc1 | enzyme activity, inhibitor | 10 µM | remaining activity | 92%
O=C(CSc1nc2nccnc2c(=O)n1CCc1ccccc1)Nc1nccs1 | enzyme activity, inhibitor | 10 µM | inhibition | 15%
